Compounds with a hit are over-represented: about 1.7% of the library has one in this group of screens.
PLC-gamma1 inh: PLC-gamma1 (human) inhibition, primary screen. P19174. 0.84% of 370,000 active. inhibition, % at 12.2 µM. purified PLC-gamma1, fluorogenic substrate, fluorescence; in the data active = inhibition above about 9.5%
Rpn11 inh: blocks the human proteasome subunit Rpn11; human 26S proteasome, Ub4-pepOG fluorescence polarization; 20S core pre-blocked with epoxomicin; inhibition, % at 20 µM; 0.59% of 360,000 active; AID 588493;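 active = inhibition at 20 µM, scaled to each plate's controls, above about 33%, limit read from the data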
Target sequence (O00487 whole entry, looked up): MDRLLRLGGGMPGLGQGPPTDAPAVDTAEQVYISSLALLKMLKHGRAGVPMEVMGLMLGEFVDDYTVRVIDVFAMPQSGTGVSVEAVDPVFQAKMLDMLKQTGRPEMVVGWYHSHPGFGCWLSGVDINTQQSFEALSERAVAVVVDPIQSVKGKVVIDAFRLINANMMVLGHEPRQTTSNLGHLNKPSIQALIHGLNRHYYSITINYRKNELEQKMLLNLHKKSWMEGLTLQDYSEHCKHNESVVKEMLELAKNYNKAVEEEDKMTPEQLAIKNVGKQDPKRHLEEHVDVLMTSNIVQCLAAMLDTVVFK
UCH37 DUB inh: blocks the human deubiquitinase UCH37. purified proteasome/UCH37, Ub-AMC cleavage fluorescence. inhibition, % (no concentration beside the values). 0.33% of 330,000 active;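 active = mean inhibition over replicate wells above about 20%, limit read from the data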
Target sequence (Q9Y5K5 whole entry, looked up): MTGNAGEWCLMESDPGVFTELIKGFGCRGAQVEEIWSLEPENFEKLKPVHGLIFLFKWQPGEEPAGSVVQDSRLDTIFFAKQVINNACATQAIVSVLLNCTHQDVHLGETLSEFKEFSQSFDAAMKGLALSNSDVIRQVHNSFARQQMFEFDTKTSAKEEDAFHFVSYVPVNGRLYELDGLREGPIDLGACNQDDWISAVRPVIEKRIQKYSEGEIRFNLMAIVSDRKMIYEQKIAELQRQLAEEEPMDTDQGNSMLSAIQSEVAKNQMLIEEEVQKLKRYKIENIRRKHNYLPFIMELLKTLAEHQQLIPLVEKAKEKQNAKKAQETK
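System: Proteasome-associated human UCH37 deubiquitinase; Input: 0.15 nM proteasome in added enzyme buffer; Also added: Ub-AMC substrate from 1 µM stock; Incubation: 30 min compound-proteasome preincubation then 25 min substrate reaction, room temperature; Detection: fluorescence, ex 355 nm, em 460 nm; Read-out: % inhibition of Ub-AMC cleavage fluorescence; Benchmarks: no-proteasome and no-compound wells.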
PLC-beta3 inh: blocks human PLC-beta3 enzyme activity; Q01970; Purified PLC-beta3, fluorogenic substrate, fluorescence; inhibition, % at 12.2 µM; 0.18% of 370,000 active; AID 720704; in the data active = inhibition above about 11%
Rpn11 confirm: confirmation of human proteasome Rpn11 inhibitors; AID 602318; purified human 26S proteasome, Ub4-pepOG fluorescence polarization; proteasome pretreated with epoxomicin; shares compounds with Rpn11 inh; 29% of 1,900 active; inhibition, % at 20 µM
MMP-2 counter: MMP-2 (human) inhibition counter-screen. shares compounds with Rpn11 inh. recombinant MMP-2, FRET peptide cleavage fluorescence. inhibition, % at 20 µM. 4% of 1,900 active. AID 602330;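 also: human MMP-2 activated beforehand with APMA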
Thrombin FP: counter-screen for RPN11 inhibitors: inhibition of bovine thrombin; inhibition, % at 20 µM; bovine thrombin cleavage of Ub4-pepOG, fluorescence polarization; shares compounds with Rpn11 inh; AID 602333; 13% of 1,900 active;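 active = mean inhibition at least 40% at 20 µM, or signal 3 deviations below plate average, so some actives read negative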
Of the large screens only hits and unclear results are named; the others gave an inactive call (follow-up assays come after a bar, where shown). Rule as the data show it, unless noted: active = inhibition above about 40%; inactive = the rest.

COc1ccc(-n2nnc3c(=O)n(CC(=O)Nc4ccc5c(c4)OCCO5)cnc32)cc1OC	Rpn11 inh 44 | Rpn11 confirm inactive | MMP-2 counter inactive | Thrombin FP inactive
CCOC(=O)c1nnc2cc(-c3ccc(Br)cc3)nn2c1C	none
Cc1ccc2nc(Cl)c(C=NNC(=O)c3ccccc3O)cc2c1	none (no result: PLC-gamma1 inh, Rpn11 inh, PLC-beta3 inh)
COc1cccc(C=NNC(=O)CNC(=O)c2ccncc2)c1O	none (no result: PLC-gamma1 inh, Rpn11 inh, PLC-beta3 inh)
O=C(COC(=O)c1ccccc1)NCC1CCCO1 (stereo not drawn)	none
Cc1cc(C)c(S(=O)(=O)N2C[C@H]3CON(C)[C@H]3C[C@H]2c2ccc(N3CCCCC3)cc2)c(C)c1	Rpn11 inh 77 (no result: UCH37 DUB inh) | Rpn11 confirm 96 | MMP-2 counter inactive | Thrombin FP 87
COc1cc2ccccc2cc1C(=O)Nc1sc2c(c1C(N)=O)CCN(C(C)C)C2	Rpn11 inh 45 (no result: UCH37 DUB inh) | Rpn11 confirm 69 | MMP-2 counter inactive | Thrombin FP 46
COc1cc(/C=C(\C#N)C(=O)N2CCc3ccccc32)ccc1O	Rpn11 inh 81 | Rpn11 confirm inactive | MMP-2 counter inactive | Thrombin FP inactive
Cc1cccc(/C=N/c2sc3c(c2C#N)CCN(Cc2ccccc2)C3)c1O	Rpn11 inh 50 (no result: UCH37 DUB inh) | Rpn11 confirm inactive | MMP-2 counter inactive | Thrombin FP inactive
Cc1cccc(C)c1NC(=O)CN(C)C(=O)CCc1nc2sc3c(c2c(=O)[nH]1)CCCC3	none
CC(C)NC(=O)c1ccc(S(=O)(=O)N(C)C)cc1	Rpn11 inh 39 | Rpn11 confirm inactive | MMP-2 counter inactive | Thrombin FP inactive
C=CCn1c(SCC(=O)Nc2ccc(-c3nc4ccc(C)cc4s3)cc2)nnc1-c1ccncc1	Rpn11 inh 60 | Rpn11 confirm inactive | MMP-2 counter inactive | Thrombin FP inactive
COc1ccc(S(=O)(=O)NN=C(C)c2cccc(NC(=O)c3ccccc3Cl)c2)cc1	none (no result: PLC-gamma1 inh, Rpn11 inh, PLC-beta3 inh)
CCOC(=O)C1=C(c2ccccc2)N=c2sc(=Cc3ccco3)c(=O)n2C1c1cccs1 (stereo not drawn)	none (no result: PLC-gamma1 inh, Rpn11 inh, PLC-beta3 inh)
Cc1c2cc[n+](CCN3CCCCC3)cc2c(C)c2c1[nH]c1ccc(O)cc12	Rpn11 inh 90 (no result: PLC-gamma1 inh, UCH37 DUB inh, PLC-beta3 inh) | Rpn11 confirm 69 | MMP-2 counter 42 | Thrombin FP inactive
CCOc1cc(/C=C2/C(=N)N3OC(C)=CC3=NC2=O)ccc1OC(=O)c1ccco1	none
CCOc1ccc(/C=C2\SC(=S)N(CCC(=O)Nc3ccc(C(=O)O)cc3)C2=O)cc1	Rpn11 inh 44 | Rpn11 confirm inactive | MMP-2 counter inactive | Thrombin FP inactive
O=C(Nc1ccccc1Cl)c1c(F)c(F)c(F)c(F)c1F	none
N#C/C(=C\C1=C(N2CCOCC2)C(=C\c2ccc(Cl)cc2)/CC1)C(=O)Nc1ccccc1F	Rpn11 inh 58 | Rpn11 confirm 56 | MMP-2 counter inactive | Thrombin FP inactive
CC(=NOC(=O)c1ccc(Br)cc1)c1ccccn1	none (no result: PLC-gamma1 inh, Rpn11 inh, PLC-beta3 inh)
Nc1ccc(Oc2ccc(N)c([N+](=O)[O-])c2)cc1[N+](=O)[O-]	none (no result: UCH37 DUB inh)
COc1ccc(C(=O)Nc2nc3nc(-c4ccccc4)cc(=O)n3[nH]2)cc1	Rpn11 inh 69 | Rpn11 confirm inactive | MMP-2 counter inactive | Thrombin FP inactive
Clc1ccc(Br)cc1-c1nc(-c2ccncc2)no1	Rpn11 inh 88 | Rpn11 confirm inactive | MMP-2 counter inactive | Thrombin FP inactive
N#C/C(=C/C1=C(N2CCOCC2)C(=C/c2ccc(Cl)cc2Cl)/CC1)C(=O)Nc1ccccc1F	Rpn11 inh 42 | Rpn11 confirm inactive | MMP-2 counter inactive | Thrombin FP inactive
CCOc1ccc(/C=C2\SC(=S)N(CCC(=O)Nc3cccc(C(=O)O)c3)C2=O)cc1	none
N#C/C(=C\c1ccc(O)c(O)c1)C(=O)N1CCc2ccccc21	Rpn11 inh 65 | Rpn11 confirm 70 | MMP-2 counter inactive | Thrombin FP inactive
CCOC(=O)c1nnc2cc(-c3ccccc3)nn2c1C	Rpn11 inh 46 | Rpn11 confirm inactive | MMP-2 counter inactive | Thrombin FP inactive
CCOC(=O)C1CCN(C(=O)CCc2nc3sc4c(c3c(=O)[nH]2)CCCC4)CC1	Rpn11 inh 41 | Rpn11 confirm 67 | MMP-2 counter inactive | Thrombin FP 46
Oc1ccc(N=Nc2nc(-c3ccccc3)c(-c3ccccc3)[nH]2)cc1	Rpn11 inh 55 | Rpn11 confirm inactive | MMP-2 counter inactive | Thrombin FP inactive
Cc1ccc(-c2csc(Nc3ccc(S(N)(=O)=O)cc3)n2)o1	Rpn11 inh 46 | Rpn11 confirm inactive | MMP-2 counter inactive | Thrombin FP inactive
Cc1cc(C)c2nc(/N=C(\N)NC(=O)Nc3ccccc3)nc(C)c2c1	Rpn11 inh 47 (no result: UCH37 DUB inh) | Rpn11 confirm inactive | MMP-2 counter inactive | Thrombin FP inactive
CCOc1ccc2nc(SCC(=O)N3c4ccccc4Sc4ccccc43)c(C#N)cc2c1	Rpn11 inh 59 | Rpn11 confirm inactive | MMP-2 counter inactive | Thrombin FP inactive
COCCCn1c(=O)/c(=C\c2ccccc2OC(C)C)s/c1=C(/C#N)C(=O)Nc1ccc(C(=O)O)cc1	Rpn11 inh 99 (no result: UCH37 DUB inh) | Rpn11 confirm inactive | MMP-2 counter inactive | Thrombin FP active
Cc1ccccc1Nc1cccc2nonc12	Rpn11 inh 40 | Rpn11 confirm inactive | MMP-2 counter inactive | Thrombin FP inactive
CC(C)(C)OC(=O)N1CCC(CNC(=O)c2ccccc2)CC1	none
Cc1cc(C)c(OCCN2CCCC2)c(Cl)c1	none
OCC[C@@H]1C[C@@H](O)[C@H](O)[C@]2(CCCc3ccccc3O2)O1	none
Cc1nc2ccccc2c2oc(C(=O)N3CCN(C4CCCCC4)CC3)cc12	none
O=S(=O)(NN=Cc1cccc(OC2CSC2)c1)c1ccccc1	none (no result: PLC-gamma1 inh, Rpn11 inh, PLC-beta3 inh)
O=C(O)c1ccc(NC(=S)Nc2ccccc2)cc1	Rpn11 inh 34 | Rpn11 confirm inactive | MMP-2 counter inactive | Thrombin FP inactive
O=C1c2ccccc2S(=O)(=O)c2cc(N3CCOCC3)ccc21	Rpn11 inh 48 | Rpn11 confirm 44 | MMP-2 counter inactive | Thrombin FP inactive
S=c1[nH]nc(-c2ccncc2)n1N=Cc1cccc(Cl)c1	none (no result: PLC-gamma1 inh, Rpn11 inh, PLC-beta3 inh)
CC(=NNc1ccc(F)cc1)c1ccc(Cl)s1	none (no result: PLC-gamma1 inh, Rpn11 inh, PLC-beta3 inh)
O=c1[nH]c(CSc2ncc(C(F)(F)F)cc2Cl)nc2ccccc12	none
O=C1c2ccccc2C(=O)N1CCCCN(C(=O)c1cc([N+](=O)[O-])cc([N+](=O)[O-])c1)c1ccc(Cl)cc1	none
